Assay: Toxicity liver stage against HepG2, at 10uM
Assay type: cell-based
Design: test concentration 10 uM, cell line HepG2-A16-CD81EGFP
Conditions: human, HepG2-A16-CD81EGFP cells; read-out: INHIBITION
Outline: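 Uninfected HepG2-A16-CD81EGFP cells, 3 × 10^3 per well, 1536-well, plated on prespotted compound at 10 μM final, parasite-free screening media added to match infected plates; puromycin 10 μM positive, DMSO 0.5% negative; run in parallel with 48 h PbLuc assay at 37 °C, 5% CO2; viability by CellTiter-Glo luminescence, normalized to controls.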

SMILES | cytotoxicity at 10 µM [%]
C[C@H](NC(=O)N1CCC(Cc2ccccc2)CC1)C(=O)O | -1.65
CC1(NC(=O)Cc2csc(-c3cccc(Cl)c3)n2)CCS(=O)(=O)C1 (centres undefined) | -3.61
CN(C(=O)CCNC(=O)NC1CCCCC1)c1ccccc1 | -0.575
Cn1ccnc1CN1C(=O)CO[C@H]2CN(CCCc3ccccc3)C[C@H]21 | 4.22
COc1ccc(C(=O)N2CC(=O)N(Cc3cccs3)CC(O)C2)cc1 (centres undefined) | 4.43
Cc1nn(-c2ncccn2)c2c1C(c1cnn(C)c1C)SCC(=O)N2 (centres undefined) | -46.4
O=C(CCSc1ccccc1)NCC1CCN(Cc2ccsc2)CC1 | -6.93
O=C(c1ccccn1)N1CCN(c2ccc(-n3cccc3)nn2)CC1 | -13.7
c1cncc(-c2ccc3c(c2)C2(CCNCC2)CC3)c1 | 4.59
CS(=O)(=O)N1CCOCC2(CCN(C(=O)c3ccco3)CC2)C1 | 4.29
O=C(COc1ccccc1)N1CCC[C@]2(C[C@@H](OCC3CC3)CO2)C1 | -1.69
CCC1(CC)C(=O)NC(=O)N=C1Nc1ccc(C)cc1 | -6.34
Cc1nn(C)cc1Cn1cc(Cl)c(N)n1 | -5.61
CCn1nc(C)c2ncnc(NCC(=O)N3CCOCC3)c21 | 3.54
O=C1CC(c2ccc(F)c(F)c2)c2snc(C(=O)O)c2N1 (centres undefined) | 6.95
O=C(Cn1cnc2cc3c(cc21)OCCCO3)NC1CCCC1 | 3.92
CCN(CC)S(=O)(=O)N1CCC(c2c(C(N)=O)sc3ccccc23)C1 (centres undefined) | 1.4
O=C(N1CCCC1)N1CCn2c(nnc2C2CCCN2)C1 (centres undefined) | 4.12
COc1ccc(CN(C(=O)C2CCCO2)c2ccncc2)cc1 (centres undefined) | 1.86
NC(=O)CC1CCCN(c2cncc(OCc3ccccc3)n2)C1 (centres undefined) | 17.7
COc1ccc(C(C)NCCc2ccc(NC(C)=O)cc2)cc1F (centres undefined) | 6.75
Cc1ccc(CNC(=O)N(C)Cc2ccc([S+](C)[O-])cc2)s1 (centres undefined) | 6.75

SMILES | cytotoxicity at 10 µM [%]
CC(NC(=O)c1ccc(C(N)=O)cc1)c1cccc(N2CCOC2=O)c1 (centres undefined) | -2.83
CCC(C)(O)CNC(=O)Nc1ccc(C)cc1Br (centres undefined) | -9.95
CC(c1cccnc1)N(C)C(=O)NCCOc1ccc(C#N)cc1 (centres undefined) | -6.17
O=C(NCCc1cccc(Cl)c1)C1CCOCC1 | -8.47
COCc1cc(N(C)Cc2ccccn2)nc(C(C)(C)C)n1 | 12.1
CCn1cnnc1CNC(=O)N1CCOC(c2ccc(Cl)cc2)C1 (centres undefined) | 4.13
O=C(CNC1CCc2ncnn2C1)N(Cc1cccs1)C1CC1 (centres undefined) | -3.09
CS(=O)(=O)Nc1cccc(CNC(=O)CCC(=O)c2cccs2)c1 | 1.73
COc1ccc(CNCc2nnc3n2CC(C(F)(F)F)CC3)cc1 (centres undefined) | 3.27
CCS(=O)(=O)N(C)C1CCN(C(=O)c2ccc(C)c(C)c2)CC1 | -2.76
Cc1cn2c(n1)CCC(NC(=O)CNS(C)(=O)=O)C2 (centres undefined) | -9.84
OC(COc1ccccc1)CN1CCN(c2nccs2)CC1 (centres undefined) | 13.1
Cc1nc2c(c(C)c1CC(=O)NC(C)c1ccccc1)c(=O)[nH]n2C (centres undefined) | -3.44
CS(=O)(=O)CCN1CCC(=Cc2ccccc2)CC1 | -2.99
CC(C)(C)OC(=O)N1CC(CC(=O)NCc2ccsc2)C1 | 5.18
Cn1c(CN2CCN(CC3CCCO3)CC2)nc2ccccc21 (centres undefined) | -25.1
CC(NC(N)=O)C(=O)Nc1ccc(OCc2cccc(F)c2)c(F)c1 (centres undefined) | -12.3
Cc1ccc(-n2cc(C(=O)NCC(C)Cn3cccn3)nn2)cc1 (centres undefined) | -46.2
CN(C)c1cc2c(nn1)CCN(C(=O)c1ccc(-n3cccn3)nc1)C2 | -1.86
Cc1cc(CN(C)C(=O)CN2CCCCCC2=O)no1 | 7.41
CN(C)S(=O)(=O)N1CCN(C(=O)OC(C)(C)C)CC12CCCCC2 | 3.36
COc1ccc(CN2CCCCC2CNC(=O)OC(C)(C)C)cc1F (centres undefined) | -2.26

SMILES | cytotoxicity at 10 µM [%]
Cc1cccc(C2(C(=O)NCCCn3cccn3)CC2)c1 | -7.66
CCc1csc(C2CCCN(C(=O)c3ccnc(N(C)C)c3)C2)n1 (centres undefined) | -6.81
Cc1nc(C)c(CNC(=O)NC(c2nnc3n2CCC3)C(C)C)s1 (centres undefined) | -1.79
O=C(NCC1CC2(CO1)CN(c1ncccn1)C2)C1CCC1 (centres undefined) | -107
Cc1ccc(N2C[C@@H]3OCCN(Cc4c(C)noc4C)[C@@H]3C2)nn1 | -1.62
c1nc2c(c(N3CCOCC3)n1)CCNCC2 | -2.36
COCCn1c2c(ccc1=O)CCN(C(=O)Cc1ccsc1)CC2 | 2.22
CS(=O)(=O)N1CCO[C@@H]2CN(C(=O)C3CC(F)(F)C3)C[C@@H]2C1 | 6.19
O=C(c1ccsc1)N1C[C@@H]2CCN(C(=O)c3cscn3)[C@@H]2C1 | 0.0861
CN(C)C(=O)COC1COC2(CCN(c3ncccn3)CC2)C1 (centres undefined) | -72.8
C[C@H]1C[C@H]2CN(C(=O)CCOc3ccccc3)CC[C@H]2O1 | -69.3
Cc1ccc(C(=O)N2C[C@@H]3OCCN(C(C)C)[C@@H]3C2)cn1 | -81.7
Cn1cc(CN2CCCC23CCN(S(C)(=O)=O)CC3)cn1 | -82.1
CN1CCC(c2nnc(CN3CCOCC3)n2C)CC1 | -1.16
CC(C)Cc1ncc2c(n1)CN(c1cc(NCCO)nc(N)n1)C2 | -2.68
COc1c(F)cc(-c2cccc3c2OC(CN)C3)cc1F (centres undefined) | -53.7
CCN(CC)c1ncccc1CNCc1ccc(-c2ccn[nH]2)s1 | 6.43
CN(CCc1ccccn1)C(=O)CCC1CCCN(c2cnccn2)C1 (centres undefined) | 4.13
CC(C)[C@@H]1CN(S(=O)(=O)Cc2ccccc2)C[C@H]1C(=O)O | -1.05
O=C(NCC(O)c1cccc(F)c1)C1CCN(C2CCCCC2)CC1 (centres undefined) | 7.07
Cc1nc(N(C)C)nc(-c2cccc(-c3ccn(CCCF)n3)c2)c1C | 3.7
CCC[C@@H]1CN(C(=O)c2conc2-c2ccccc2)C[C@H]1N(C)C | 2.29

SMILES | cytotoxicity at 10 µM [%]
CNC(=O)[C@@H]1C[C@@H](N)CN1C1CCN(Cc2ccccn2)CC1 | -53.5
O=C(c1ccc(C2CCCN2)s1)N1CCN(C(=O)N2CCOCC2)CC1 (centres undefined) | 0.106
CCOc1ccccc1C(C(=O)O)N(C)Cc1cc(C)[nH]n1 (centres undefined) | 9.34
CCC(CO)N(Cc1ccsc1)Cc1c(C)nn(C)c1Cl (centres undefined) | 17.8
CCOCc1nc(CSc2ccncc2)n(C)n1 | 2.87
COc1c(F)cccc1C(=O)N(C)Cc1nc(-c2ccccn2)no1 | -1.51
CN(CCN1CCCCCC1)c1nccc(N2CCC(O)C2)n1 (centres undefined) | 5.27
CCCOC1CCCN(Cc2nc(-c3ccc(F)cc3F)oc2C)C1 (centres undefined) | -51.1
Cc1ncc(S(C)(=O)=O)c(N2CCCCCC2)n1 | -0.972
CCNc1ncc(C)c(-c2cnn(C)c2)n1 | -3.73
CC(C)N1CCC(C(=O)N[C@H](C(=O)O)c2cccc(F)c2F)CC1 | 2.59
O=c1[nH]c(-c2ccc(F)c(F)c2)nc2c1CCNC2 | 2.06
CCc1nc(NCCc2nc(C)c(C)s2)c2cnn(C)c2n1 | 6.31
Cc1cccnc1CN(C)C(C(=O)O)c1ccc(C(C)(C)C#N)cc1 (centres undefined) | 0.566
CN(CCCC1CCCC1)C(=O)c1cc(CN2CCC(O)CC2)on1 | 5.21
CCN(CC1CCOCC1)C(=O)Cn1cccc(C(F)(F)F)c1=O | -10.2
Cc1cc(N2CCC3(CCC(=O)N(CCO)C3)CC2)nc(N(C)C)n1 | -4.78
O=C(CCn1cc(Cl)cn1)N1CCN(CC2CC2)[C@@H]2CS(=O)(=O)C[C@@H]21 | 2.28
CC(=O)NC(CC(=O)Nc1ccc(C)cn1)c1ccccc1 (centres undefined) | -12.5
COCCCNC(=O)CN1CCC(N2CCN(C)C2=O)CC1 | -2.54
O=C(CN1CCCC1Cn1cncn1)NCCC1=CCCCC1 (centres undefined) | -16.5
COc1c(C)cnc(CN2CCCC2Cn2nc(C)nc2C)c1C (centres undefined) | -3.21

SMILES | cytotoxicity at 10 µM [%]
c1cnc(-c2nc(CN3CCCC3Cn3cncn3)cs2)nc1 (centres undefined) | -9.77
Cc1ccc(C(=O)N2CCN(Cc3ccccc3)CC2)n1C | -1.28
Cc1csc(C2CCCN(C(=O)c3cccc4c3OCO4)C2)n1 (centres undefined) | -4.11
Cc1nn(C)cc1-c1cncn1CCc1ccc2c(c1)OCCO2 | 11.5
Cn1ccnc1CNC(=O)c1cncc(C2CCNCC2)n1 | 1.81
Fc1ccc(C2(CNC3=NCCN3)CCCC2)cc1 | 12.9
Cc1c[nH]c(C2CCCN(Cc3ccccc3C(=O)O)C2)n1 (centres undefined) | -3.3
O=C(NCc1ccco1)[C@H]1CC[C@@H]2[C@@H](CCN2C2CCC2)O1 | 6.47
CC[C@H]1N(CC2CCOCC2)CCC[C@]12CCC(=O)N2 | 8.71
Cc1nc[nH]c1CN1CCC2(CC1)CC(Nc1ncccn1)CO2 (centres undefined) | 12.2
CCO[C@@H]1CC[C@H]2[C@H]1OCCN2CC1CCOCC1 | 10.8
CN(C)Cc1cc(=O)n2c(n1)CN(C(=O)Cc1cccs1)CCC2 | -2.8
O=C1COC2(CCN(Cc3ccco3)CC2)CN1 | -1.49
Cc1cc(CN2C[C@@H]3CCCO[C@@H]3[C@H](Nc3ccccn3)C2)no1 | -4.72
COc1ccccc1NCc1cscn1 | -0.358
Cc1noc([C@@H]2C[C@H]3CN(Cc4scnc4C)C[C@H]3O2)n1 | -136
CN(C)C(=O)N1Cc2nnn(C)c2C(COCc2cccnc2)C1 (centres undefined) | 10.8
COCCN1C(=O)CC[C@@H]2[C@H]1CCN2Cc1cccc(C#N)c1 | -33.1
CN(C)[C@@H]1CCN(C(=O)c2cccc(C#N)c2)[C@H]1Cc1cnn(C)c1 | -72.6
Cc1noc(C)c1CNCC1(COc2cccnc2)C[C@@H](O)[C@@H](O)C1 (some centres undefined) | -2.36
COCCN1C[C@@H]2CC[C@H]1CN(C(=O)CCc1c(C)nn(C)c1C)C2 | -8.6

From ChEMBL document CHEMBL4513216, “Probing the Open Global Health Chemical Diversity Library for Multistage-Active Starting Points for Next-Generation Antimalarials” (ACS Infect Dis, 2020)
